As a reminder, the EC50 is the concentration that produces a half-maximal response. A word on the IC50: it is the point on the concentration scale where inhibition reaches its midpoint.

Activity calls are given as the source filed them. No cut-off for these calls is given here. Bounds are passed on as bounds.

Data set [1] deals with MDA-MB-231. Description: Cytotoxicity against human MDA-MB-231 cells at 1 to 1000 nM after 72 hrs by CellTitre-Blue assay. In kind it is functional, cell-based. Put shortly: (§1)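 MDA-MB-231 cells in 96-well plates were exposed to serial dilutions (0.1–1000 nM) for 72 h. CellTiterBlue reagent was added for 2 h at 37 °C and fluorescence was read. Viability is expressed as % of mock-treated control, from which IC50 was taken. Three independent experiments, quadruplicate.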

For data set [2], the system named is MDA-MB-231. The experiment in a line: Cell cycle arrest in human MDA-MB-231 cells assessed as accumulation at G2/M phase at 10 nM after 48 hrs by propidium iodide staining-based flow cytometry. In kind it is functional.
The target in data set [3] is T1, Tubulin (Homo sapiens) (UniProt P68371+Q9H4B7+P0DPH7+P68366+Q13509+Q71U36+P04350+Q3ZCM7+P07437+P68363+Q9BQE3+Q6PEY2+Q13885+Q9BVA1+Q9BUF5). Description: Inhibition of tubulin polymerization in human MDA-MB-231 cells assessed as disruption of tubulin cytoskeleton at 100 nM after 24 hrs by Hoechst 33342 staining-based immunohistochemistry. Format: cell-based. In a few lines:
(§2)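 Cells (MDA-MB-231, or T-24 bladder carcinoma) were treated for 24 h at 1–1000 nM, or with DMSO (0.1%). Monomers were extracted for 2 min (80 mM PIPES pH 6.8, 1 mM MgCl2, 5 mM EGTA, 0.5% Triton X-100), then fixed with 0.5% glutaraldehyde and reduced with NaBH4. Staining used BSA blocking, anti-α-tubulin, an AlexaFluor 488 secondary and Hoechst 33342, with confocal imaging.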

In data set [4] the test system is MDA-MB-231. The experiment in a line: Cell cycle arrest in human MDA-MB-231 cells assessed as reduction in G1 phase at 100 nM after 48 hrs by propidium iodide staining-based flow cytometry. In kind it is functional.
Data set [5] relates to MDA-MB-231. The experiment in a line: Cell cycle arrest in human MDA-MB-231 cells assessed as accumulation at G2/M phase at 100 nM after 48 hrs by propidium iodide staining-based flow cytometry (reference value: 22%). Format: functional. Background: A flow cytometer gives signals particle by particle.
Data set [6] has as its target T1, Tubulin (Homo sapiens). Description: Inhibition of tubulin polymerization in human T24 cells at 100 nM after 24 hrs by Hoechst 33342 staining-based immunohistochemistry. In kind it is cell-based. Conditions: T-24. In a few lines: as §2
For data set [7], the system named is CCRF-CEM VCR/R. Description: (§3) Induction of apoptosis in human CCRF-CEM VCR/R cells at 2.5 uM after 72 hrs by CellTitre-Blue assay relative to control. Format: functional. In a few lines: (§4)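 CCRF-CEM-VCR-R cells treated 72 h at 2.5, 1, 0.1 or 0.01 μM; vincristine reference at 2.5 μM. Viability read by CellTiterBlue, reagent added for 2 h at 37 °C, fluorescence measured. Results given as percent of mock-treated control. Three independent experiments in quadruplicate, means ± SEM, t test.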

Data set [8] concerns MDA-MB-231. The experiment in a line: Antimigratory activity against human MDA-MB-231 cells assessed as reduction in wound closure at 100 nM after 18 hrs by wound healing assay. Format: functional. In a few lines:
(§5)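 MDA-MB-231 grown to 100% confluence in 96-well plates (2 × 10^5 per well). A ~1 mm scratch was made, detached cells were washed off and compound or DMSO was added for 16–18 h. Cells were fixed in 4% formaldehyde, stained with crystal violet and imaged. Covered area was corrected by an unscratched-and-fixed 0% control and expressed relative to DMSO (100%). Three independent experiments, quintuplicate.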

Data set [9] in a line: Cytotoxicity against human HMEC1 cells after 72 hrs by crystal violet staining assay. In kind it is functional, cell-based. Conditions: HMEC-1, 72 h.
Data set [10] has as its system MDA-MB-231. The experiment in a line: Cytotoxicity against human MDA-MB-231 cells after 72 hrs by CellTitre-Blue assay. In kind it is functional, cell-based. Conditions: MDA-MB-231, 72 h. Put shortly:
as §1

Data set [11] has as its system MDA-MB-231. The experiment in a line: Antimigratory activity against human MDA-MB-231 cells at 1 uM after 18 hrs by wound healing assay. Format: functional, cell-based. In a few lines:
as §5

Data set [12] relates to CCRF-CEM VCR/R. Description: (§6) Induction of apoptosis in human CCRF-CEM VCR/R cells at 1 uM after 72 hrs by CellTitre-Blue assay relative to control. In kind it is functional. In a few lines:
as §4

Data set [13] addresses T1, Tubulin (Homo sapiens). Description: Inhibition of tubulin polymerization in human MDA-MB-231 cells assessed as disruption of tubulin cytoskeleton at 10 nM after 24 hrs by Hoechst 33342 staining-based immunohistochemistry. In kind it is cell-based. In a few lines: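 MDA-MB-231 cells treated 24 h at 1, 10, 100 or 1000 nM, or DMSO 0.1%. Extracted 2 min in PIPES pH 6.8/MgCl2/EGTA/0.5% Triton buffer, fixed with 0.5% glutaraldehyde, reduced with NaBH4, blocked with 0.2% BSA. Anti-α-tubulin 1 h, then AlexaFluor 488 secondary plus Hoechst 33342 for 45 min. Imaged by laser scanning microscopy.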

Data set [14] concerns the target T1, Tubulin (Homo sapiens). Description: Inhibition of tubulin polymerization in human T24 cells at 10 nM after 24 hrs by Hoechst 33342 staining-based immunohistochemistry. In kind it is cell-based. Conditions: T-24.
A short description of data set [15]: as §6. In kind it is functional. Put shortly: as §4
Data set [16] deals with PBMC. Description: Cytotoxicity against human PBMC at 1 uM after 24 to 72 hrs by MTT assay. Format: cell-based. (In general: Tetrazolium assays rely on reduction of a dye to a coloured formazan, in cell work by metabolically active cells.)
Data set [17] is described as follows: as §3. In kind it is functional. Put shortly:
as §4

Data set [18] relates to MDA-MB-231. Description: Cell cycle arrest in human MDA-MB-231 cells assessed as accumulation at G2/M phase at 10 nM after 48 hrs by propidium iodide staining-based flow cytometry (reference value: 22%). Format: functional.
Data set [19] deals with CCRF-CEM. Description: Induction of apoptosis in human CCRF-CEM cells at 1 to 100 nM after 48 hrs by propidium iodide staining-based flow cytometry. In kind it is functional, cell-based. In a few lines: (§7)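 CCRF-CEM or CCRF-CEM-VCR-R cells were treated for 48 h. Cells were permeabilized in hypotonic propidium iodide solution and analysed by flow cytometry in logarithmic mode. Apoptosis was scored as the sub-G1 (DNA fragmentation) percentage.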

The nature of data set [20]: Induction of apoptosis in human CCRF-CEM VCR/R cells at 1 uM after 48 hrs by propidium iodide staining-based flow cytometry. Format: functional. Put shortly:
as §7

Data set [21] in a line: Induction of apoptosis in human CCRF-CEM VCR/R cells assessed as cell viability at 2.5 uM after 72 hrs by CellTitre-Blue assay relative to control. In kind it is functional. Conditions: read-out: Activity. In a few lines:
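Vincristine-resistant CCRF-CEM-VCR-R cells in 96-well plates were treated for 72 h at 0.01, 0.1, 1 or 2.5 μM. Viability was read by CellTiterBlue as % of mock-treated control. Three independent experiments, quadruplicate; t test.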

As to `CC[C@H](C)[C@H](NC(=O)[C@H]1CCCCN1C)C(=O)N(C)[C@H](CCc1cccc(C(=O)N[C@@H](Cc2ccccc2)C[C@H](C)C(=O)O)c1)C(C)C`, the result in [1], in [4], in [7] and in [11] was Active. Further, the result in data set [2] and in data set [8] was inactive. In addition, the inhibition entry in data set [3] and in [6] was “Active” throughout. Further, the Activity in data set [5] came to 33%. Further, the concentration for a half-maximal effect (EC50) in [9] was determined as 13.2 nM. Moreover, half-maximal inhibition in data set [10] (IC50) required 100 nM.
Turning to `CC[C@H](C)[C@H](NC(=O)[C@H]1CCCCN1C)C(=O)N(C)[C@H](CCc1nc(C(=O)N[C@H](CCC(=O)O)Cc2ccccc2)cs1)C(C)C`, the result in [1], in [4], in [12], in [7] and in data set [11] was Active. For the same molecule, the result in data set [2] was inactive. The Activity in data set [5] is 60%; in data set [8], 35%. Besides, the inhibition entry in data set [13] and in data set [14] was “Active” throughout. The EC50 in data set [9] amounted to 4.4 nM. In [10], this molecule showed an IC50 of 10.1 nM.
Turning to `CC[C@H](C)[C@H](NC(=O)[C@H]1CCCCN1C)C(=O)N(C)[C@H](CCc1nc(C(=O)N[C@@H](Cc2ccccc2)C[C@H](C)C(=O)O)cs1)C(C)C`, the outcome in data set [1] and in data set [11] was Active. In addition, the Activity is given as 70% in data set [15], “Toxic” in data set [16], 30% in data set [17] and >30% in [18]. The inhibition entry in [13] and in data set [14] was “Active” each time. In data set [10], the concentration for half-maximal inhibition (IC50) was determined as 0.6 nM.
For `CC[C@]1(O)C[C@H]2CN(CCc3c([nH]c4ccccc34)[C@@](C(=O)OC)(c3cc4c(cc3OC)N(C=O)[C@H]3[C@@](O)(C(=O)OC)[C@H](OC(C)=O)[C@]5(CC)C=CCN6CC[C@]43[C@@H]65)C2)C1` [VINCRISTINE], the outcome in [19] was Active. Also, the Activity in [20] came to 20%. Moreover, the viability at 2.5 µM in data set [21] was found to be 80%. Half-maximal inhibition in data set [10] (IC50) required 1.6 nM.

The record behind these values is ChEMBL document CHEMBL3120073, “Simplified pretubulysin derivatives and their biological effects on cancer cells” (J Nat Prod, 2014).
